Reference: ChEMBL document CHEMBL1133729, “Design, synthesis, and structure-activity relationships of phthalimide-phenylpiperazines: a novel series of potent and selective alpha(1)(a)-adrenergic receptor antagonists” (J Med Chem, 2000)

Legend:
[1] = target: Serotonin 1 (5-HT1) receptor (Rattus norvegicus, UniProt P28564+P30940+P19327+P28565); experiment: Binding affinity towards 5-hydroxytryptamine 1 receptor was determined in rat cerebral cortex using [3H]5-HT as radioligand; format: tissue-based
Summary of the method: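 Rat cerebral cortex membranes incubated with [3H]5-HT for 10 min at 37 °C in 50 mM Tris-HCl, 150 mM NaCl, 5 mM EDTA, pH 7.4. Nonspecific binding defined with 10 μM 5-HT. Filtration, then liquid scintillation counting. Ki derived from IC50 by Cheng–Prusoff; mean of three independent experiments.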

[2] = target: T1, 5-hydroxytryptamine receptor 1A (Homo sapiens, UniProt P08908); experiment: Binding affinity towards recombinant human Compound at 1 uM was tested for the inhibition of radioligand [3H]8-OH-DPAT binding to recombinant human 5-hydroxytryptamine 1A receptor was determined using [3H]8-OH-DPAT as radioligand
T1 sequence (P08908 whole entry): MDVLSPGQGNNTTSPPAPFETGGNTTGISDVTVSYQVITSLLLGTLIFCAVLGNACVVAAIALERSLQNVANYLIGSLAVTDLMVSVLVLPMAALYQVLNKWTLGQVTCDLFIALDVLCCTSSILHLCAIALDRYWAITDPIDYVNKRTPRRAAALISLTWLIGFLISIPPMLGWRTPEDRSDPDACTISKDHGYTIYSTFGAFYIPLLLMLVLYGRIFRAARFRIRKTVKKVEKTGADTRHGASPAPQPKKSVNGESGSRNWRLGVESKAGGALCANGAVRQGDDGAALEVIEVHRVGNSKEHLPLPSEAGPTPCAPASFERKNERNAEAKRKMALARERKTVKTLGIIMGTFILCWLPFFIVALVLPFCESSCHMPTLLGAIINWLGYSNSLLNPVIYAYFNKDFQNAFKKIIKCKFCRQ
Summary of the method: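 Recombinant human 5-HT1A receptor expressed in CHO cell membranes. [3H]8-OH-DPAT binding for 60 min at 25 °C in Tris/NaCl/EDTA buffer, pH 7.4. Nonspecific binding defined with 10 μM metergoline. Percent inhibition measured at 1 μM test compound in duplicate; filtration and scintillation counting.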

[3] = target: Alpha-2A adrenergic receptor (Homo sapiens, UniProt P08913); experiment: Binding affinity towards recombinant human alpha-2A adrenergic receptor was determined using [3H]MK-912 as radioligand
Sequence of Alpha-2A adrenergic receptor (P08913 whole entry): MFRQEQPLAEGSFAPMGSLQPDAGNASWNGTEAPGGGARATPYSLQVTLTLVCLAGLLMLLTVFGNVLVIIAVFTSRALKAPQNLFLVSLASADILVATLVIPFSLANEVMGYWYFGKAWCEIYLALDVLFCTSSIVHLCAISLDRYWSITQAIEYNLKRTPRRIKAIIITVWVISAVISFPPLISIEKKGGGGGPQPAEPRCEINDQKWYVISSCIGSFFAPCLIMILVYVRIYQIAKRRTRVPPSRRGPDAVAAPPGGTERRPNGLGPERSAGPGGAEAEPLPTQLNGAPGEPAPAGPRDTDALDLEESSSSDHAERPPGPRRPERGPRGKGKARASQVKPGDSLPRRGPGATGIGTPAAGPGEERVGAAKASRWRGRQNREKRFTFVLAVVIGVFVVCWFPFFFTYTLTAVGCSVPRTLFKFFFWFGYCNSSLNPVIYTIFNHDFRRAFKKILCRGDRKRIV
Summary of the method: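 Membranes from CHO cells expressing recombinant human α2a receptor; competition with [3H]MK912, 60 min at 25 °C, in 50 mM Tris-HCl/150 mM NaCl/5 mM EDTA pH 7.4. Nonspecific binding defined with 10 μM WB4101. Filtration, washing, scintillation counting. IC50 by nonlinear regression, Ki via Cheng–Prusoff; mean ± SEM of three independent experiments.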

[4] = target: T2, D(4) dopamine receptor (Homo sapiens) (UniProt P21917); experiment: Compound at 1 uM was tested for the inhibition of radioligand [3H]spiperone binding to recombinant human Dopamine receptor D4
T2 sequence (whole entry): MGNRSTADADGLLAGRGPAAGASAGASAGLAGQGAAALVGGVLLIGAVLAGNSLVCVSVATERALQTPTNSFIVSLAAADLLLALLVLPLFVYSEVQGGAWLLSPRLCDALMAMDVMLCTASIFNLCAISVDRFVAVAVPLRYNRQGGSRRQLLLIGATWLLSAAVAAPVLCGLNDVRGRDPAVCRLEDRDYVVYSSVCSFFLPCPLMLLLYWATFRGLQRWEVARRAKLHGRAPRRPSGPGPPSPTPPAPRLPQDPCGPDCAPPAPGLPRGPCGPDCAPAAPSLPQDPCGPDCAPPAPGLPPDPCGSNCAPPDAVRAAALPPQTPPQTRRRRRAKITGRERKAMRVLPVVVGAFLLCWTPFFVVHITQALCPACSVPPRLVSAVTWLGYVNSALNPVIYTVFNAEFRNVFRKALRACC
Summary of the method: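 Recombinant human D4.7 in CHO cell membranes; [3H]spiperone for 120 min at 25 °C, pH 7.4 Tris-HCl/NaCl/EDTA; haloperidol (10 μM) for nonspecific binding. Compound at 1 μM, percent inhibition determined in duplicate; filtration, scintillation counting.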

[5] = target: T1, 5-hydroxytryptamine receptor 1A; experiment: Binding affinity towards recombinant human 5-hydroxytryptamine 1A receptor was determined using [3H]8-OH-DPAT as radioligand
Summary of the method: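 Human 5-HT1A receptor expressed in CHO cells, membranes used. [3H]8-OH-DPAT, 60 min at 25 °C in Tris-HCl/NaCl/EDTA buffer, pH 7.4. Metergoline (10 μM) gave nonspecific binding. Filtered, scintillation counted. Ki from IC50 (nonlinear regression) by Cheng–Prusoff, mean ± SEM of three independent experiments.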

[6] = target: Voltage-gated L-type calcium channel (Rattus norvegicus, UniProt P22002+Q02485+P27732); experiment: Inhibition of [3H]nitrendipine binding to phenylalkylamine-sensitive [Ca2+] L-type channels in rat cerebral cortex; format: tissue-based
Histamine H1 receptor = Histamine H1 receptor (Cavia porcellus, UniProt P31389); experiment: Binding affinity towards histamine H1 receptor was determined in guinea pig brain using [3H]pyrilamine as radioligand
Sequence of Histamine H1 receptor (P31389 whole entry): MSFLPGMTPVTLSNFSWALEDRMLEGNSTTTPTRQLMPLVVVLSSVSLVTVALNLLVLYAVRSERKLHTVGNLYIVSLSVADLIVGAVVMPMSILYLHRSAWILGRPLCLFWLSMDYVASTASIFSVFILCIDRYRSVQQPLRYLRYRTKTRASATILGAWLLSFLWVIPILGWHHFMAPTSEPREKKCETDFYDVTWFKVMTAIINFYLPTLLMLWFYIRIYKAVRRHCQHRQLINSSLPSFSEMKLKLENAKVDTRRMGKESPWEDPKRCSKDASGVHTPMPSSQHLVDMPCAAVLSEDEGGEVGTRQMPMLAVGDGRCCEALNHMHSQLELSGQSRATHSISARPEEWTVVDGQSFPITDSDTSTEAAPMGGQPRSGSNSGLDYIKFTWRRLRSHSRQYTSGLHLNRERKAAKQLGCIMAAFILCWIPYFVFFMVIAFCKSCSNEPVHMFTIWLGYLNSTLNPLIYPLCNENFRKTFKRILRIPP
Summary of the method: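 Guinea pig brain membranes as source of central H1 receptors; [3H]pyrilamine, 25 °C for 60 min in 50 mM Tris-HCl, 150 mM NaCl, 5 mM EDTA, pH 7.4; nonspecific binding with 1 μM pyrilamine. Filtration, scintillation counting. Ki by Cheng–Prusoff from fitted IC50, mean ± SEM of three experiments.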

[7] = system: Alpha-1D/Alpha-1A adrenergic receptor (Homo sapiens); experiment: Ratio of binding affinity towards Alpha1d to Alpha-1A

Q: For `CCOc1ccccc1OCCN[C@H](C)Cc1ccc(OC)c(S(N)(=O)=O)c1` [TAMSULOSIN], which Ki [1] is on record?
A: 0.944 µM

Q: And the Ki [2]?
A: 0.00079 µM

Q: What about the Ki [3] of the same molecule?
A: 0.063 µM

Q: How did the inhibition [4] turn out when `Cc1ccc(N2C(=O)c3ccc(C(=O)NC[C@H](O)CN4CCN(c5ccccc5OC(C)C)CC4)cc3C2=O)cc1` was run?
A: 50%

Q: For `CC(C)Oc1ccccc1N1CCN(C[C@@H](O)CNC(=O)c2ccc3c(c2)C(=O)N(c2ccc(N(C)C)cc2)C3=O)CC1`, which Ki [5] is on record?
A: 0.015 µM

Q: What about the Ki [6] of the same molecule?
A: 0.76 µM

Q: What about the Ki (Histamine H1 receptor) of the same molecule?
A: 0.038 µM

Q: How did the Ratio [7] turn out when `Cc1ccc(N2C(=O)c3ccc(C(=O)NCCCN4CCN(c5ccccc5OC(C)C)CC4)cc3C2=O)cc1` was run?
A: 231
